Reference: ChEMBL document CHEMBL4043283, “Discovery and Preclinical Development of IIIM-290, an Orally Active Potent Cyclin-Dependent Kinase Inhibitor” (J Med Chem, 2018)

Columns and labels:
[1] = tested on: PC-3; test: Growth inhibition of human PC3 cells at 10 uM after 48 hrs by MTT assay relative to control; assay type: functional; conditions: PC-3, 48 h, read-out: GI
Summary of the method: (§1)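 Single-concentration primary screen at 10 μM by MTT assay. Cells were NCI-sourced cancer lines grown in appropriate medium at 37 °C, 95% humidity, 5% CO2. Growth inhibition is expressed relative to control.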

[2] = tested on: MIA PaCa-2; test: Growth inhibition of human MIAPaCa2 cells at 10 uM after 48 hrs by MTT assay relative to control; assay type: functional; conditions: MIA PaCa-2, 48 h, read-out: GI; summary of the method: as §1
[3] = biological target: CDK2/Cyclin A2 (Homo sapiens) (UniProt P24941+P20248); test: Inhibition of CDK2/cyclin A (unknown origin) at 0.5 uM using histone H1 as substrate after 30 mins in presence of [33P]-gamma-ATP by filter binding assay relative to control; assay type: protein-complex assay
[4] = biological target: CDK9/cyclin T1 (Homo sapiens) (UniProt O60563+P50750); test: Inhibition of CDK9/cyclin T1 (unknown origin) at 0.5 uM using YSPTSPSYSPTSPSYSPTSPKKK as substrate after 30 mins in presence of [33P]-gamma-ATP by filter binding assay relative to control; assay type: protein-complex assay
[5] = tested on: HL-60; test: Growth inhibition of human HL60 cells at 10 uM after 48 hrs by MTT assay relative to control; assay type: functional; conditions: HL-60, 48 h, read-out: GI; summary of the method: as §1
[6] = tested on: Caco-2; test: Growth inhibition of human Caco2 cells at 10 uM after 48 hrs by MTT assay relative to control; assay type: functional; conditions: Caco-2, 48 h, read-out: GI; summary of the method: as §1
[7] = tested on: MCF7; test: Growth inhibition of human MCF7 cells at 10 uM after 48 hrs by MTT assay relative to control; assay type: functional; conditions: MCF7, 48 h, read-out: GI; summary of the method: as §1

inhibition [3] [%]	inhibition [4] [%]	Compound	inhibition of growth at 10 µM [1] [%]	inhibition of growth at 10 µM [2] [%]	inhibition of growth at 10 µM [5] [%]	inhibition of growth at 10 µM [6] [%]	inhibition of growth at 10 µM [7] [%]
7	8	Cc1cc(=O)c2c(O)cc(OCc3ccco3)c([C@H]3CCN(C)C[C@H]3O)c2o1	14	7	32	17	6
1	12	Cc1cc(=O)c2c(O)c(CN(C(C)C)C(C)C)c(O)c([C@H]3CCN(C)C[C@H]3O)c2o1	0	11	21	22	33
0	2	CCOc1ccc(Br)c(C(O)c2c(C)oc3c([C@H]4CCN(C)C[C@H]4O)c(O)cc(O)c3c2=O)c1 (some centres undefined)	0	4	2	5	9
2	0	Cc1cc(=O)c2c(O)c(CN3CCN(C(=O)OC(C)(C)C)CC3)c(O)c([C@H]3CCN(C)C[C@H]3O)c2o1	1	6	13	21	16
0	0	Cc1cc(=O)c2c(O)c(CN(C)CC(=O)O)c(O)c([C@H]3CCN(C)C[C@H]3O)c2o1	20	16	23	18	27
0	4	Cc1oc2c([C@H]3CCN(C)C[C@H]3O)c(O)cc(O)c2c(=O)c1C(O)c1cccc(Cl)c1 (some centres undefined)	31	2	22	4	5
7	0	Cc1oc2c([C@H]3CCN(C)C[C@H]3O)c(O)cc(O)c2c(=O)c1C(O)c1csc([N+](=O)[O-])c1 (some centres undefined)	0	41	45	3	20
10	0	COc1ccc(COc2cc(O)c3c(=O)cc(C)oc3c2[C@H]2CCN(C)C[C@H]2O)cc1	35	15	23	8	16
5	11	CCCCCCCCCC/C=C/c1c(C)oc2c([C@H]3CCN(C)C[C@H]3O)c(O)cc(O)c2c1=O	0	4	9	10	7
0	5	Cc1cc(=O)c2c(O)c(CN3CCCC3CO)c(O)c([C@H]3CCN(C)C[C@H]3O)c2o1 (some centres undefined)	15	13	33	19	22
10	0	Cc1cc(=O)c2c(O)cc(O)c([C@H]3CCN(C)C[C@H]3OC(=O)c3ccco3)c2o1	23	13	22	33	20
2	10	Cc1oc2c([C@H]3CCN(C)C[C@H]3O)c(O)cc(O)c2c(=O)c1C(O)c1cc(F)cc(F)c1 (some centres undefined)	0	6	30	10	25
0	2	Cc1cc(=O)c2c(O)c(CN3CCN(C)CC3)c(O)c([C@H]3CCN(C)C[C@H]3O)c2o1	0	6	15	30	10
0	29	Cc1oc2c([C@H]3CCN(C)C[C@H]3O)c(O)cc(O)c2c(=O)c1C(O)c1ccccc1Br (some centres undefined)	45	10	52	7	21
7	8	Cc1cc(=O)c2c(O)cc(OC/C=C/c3ccccc3)c([C@H]3CCN(C)C[C@H]3O)c2o1	18	11	21	9	7
10	8	Cc1cc(=O)c2c(O)c(CN3CC(O)CC3C(=O)O)c(O)c([C@H]3CCN(C)C[C@H]3O)c2o1 (some centres undefined)	0	23	28	19	25
3	0	COc1ccc(C(O)c2c(C)oc3c([C@H]4CCN(C)C[C@H]4O)c(O)cc(O)c3c2=O)cc1Br (some centres undefined)	0	3	23	0	41
0	0	Cc1oc2c([C@H]3CCN(C)C[C@H]3O)c(O)cc(O)c2c(=O)c1C(O)c1ccc(Cl)cc1 (some centres undefined)	41	15	2	3	6
0	0	Cc1cc(=O)c2c(O)cc(OCc3ccc(Br)cc3)c([C@H]3CCN(C)C[C@H]3O)c2o1	17	13	27	13	14
13	13	Cc1oc2c([C@H]3CCN(C)C[C@H]3O)c(O)cc(O)c2c(=O)c1C(O)c1ccc(F)cc1 (some centres undefined)	0	17	30	11	9
0	0	Cc1oc2c([C@H]3CCN(C)C[C@H]3O)c(O)cc(O)c2c(=O)c1C(O)c1c(F)cccc1Cl (some centres undefined)	0	41	49	18	41
0	0	Cc1cc(=O)c2c(O)c(CN3CCOCC3)c(O)c([C@H]3CCN(C)C[C@H]3O)c2o1	21	4	8	11	22
